For orientation: inhibition means how much of the control response was suppressed.

Calls of active or inactive are those of the source. The calls are words filed in the database; no cut-off is given here.

Data on 20 compounds can be found in ChEMBL document CHEMBL1926663, “Identification of new aminoacid amides containing the imidazo[2,1-b]benzothiazol-2-ylphenyl moiety as inhibitors of tumorigenesis by oncogenic Met signaling” (Eur J Med Chem, 2012).

Series [1] is described as follows: Chemical stability in solid state. It is filed as physicochemical.
Series [2] can be described thus: Chemical stability in methanol. Type of series: physicochemical.
Series [3] in a line: Chemical stability in DMSO. Type of series: physicochemical.
The nature of series [4]: Chemical stability in chloroform. Type of series: physicochemical.
For series [5], the target named is Hepatocyte growth factor receptor (Homo sapiens) (UniProt P08581). As to the kind of experiment: Inhibition of Met-mediated scattering in HGF-stimulated […] MDCK cells at 10 uM pre-incubated overnight prior to HGF stimulation for 24 hrs measured after 24 to 48 hrs. It is filed as cell-based. The procedure, abridged: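 MDCK cells in DMEM with 2% FBS, 1000 cells/well, settled overnight; compounds 0.1–100 µM overnight at 37 °C, then HGF 20 ng/ml for 24 h; further 24–48 h; PBS wash, 4% PFA fix; scattered cells counted in 30 colonies; IC50 = 50% inhibition of scattering.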

In series [6] the test system is MDCK. The series can be described thus: Cytotoxicity against HGF-stimulated […] MDCK cells at 50 to 100 fold higher biologically active concentration. Type of series: cell-based.
The test system of series [7] is MDCK. The series can be described thus: Cytotoxicity against HGF-stimulated […] MDCK cells at biologically active concentration. It is filed as cell-based.
The target in series [8] is Hepatocyte growth factor receptor (Homo sapiens) (UniProt P08581). The series can be described thus: Inhibition of Met-mediated scattering in HGF-stimulated […] MDCK cells pre-incubated overnight prior to HGF stimulation for 24 hrs measured after 24 to 48 hrs. Type of series: cell-based.
The subject of series [9] is GTL 16. The series can be described thus: Cytotoxicity against serum-starved human GTL16 cells assessed as reduction of cell survival after 48 hrs by Cell Titer-Glo luminescent assay. Type of series: functional, cell-based. Background: Cellular ATP, detected with luciferase, serves as a proxy for viable cell number.
Series [10] deals with MCF7. The series can be described thus: Cytotoxicity against serum-starved human MCF7 cells over-expressing ErbB2 cells assessed as reduction of cell survival at 10 to 30 uM after 48 hrs by Cell Titer-Glo luminescent assay. It is filed as functional, cell-based.
Series [11] deals with HepG2. As to the kind of experiment: Cytotoxicity against serum-starved human HepG2 cells assessed as reduction of cell survival after 48 hrs by Cell Titer-Glo luminescent assay. Type of series: functional, cell-based.
For series [12], the system named is BT-474. The series can be described thus: Cytotoxicity against serum-starved human BT474 cells assessed as reduction of cell survival at 10 to 30 uM after 48 hrs by Cell Titer-Glo luminescent assay. It is filed as functional, cell-based. An outline of the steps: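 Cells were held in serum-free medium for 24 h, then exposed to compound for 48 h. Viability was read by CellTiter-Glo luminescence, and data come from three independent experiments run in duplicate. BT474 was routinely maintained in RPMI with 4 mM L-glutamine, 10% FBS and penicillin/streptomycin at 37 °C under 5% CO2.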

Series [13] deals with MCF7. As to the kind of experiment: Cytotoxicity against serum-starved human MCF7 cells over-expressing ErbB2 cells at 10 uM after 48 hrs by Cell Titer-Glo luminescent assay. It is filed as functional, cell-based.
The test system of series [14] is BT-474. The series can be described thus: Cytotoxicity against serum-starved human BT474 cells at 10 uM after 48 hrs by Cell Titer-Glo luminescent assay. It is filed as functional, cell-based.
Series [15] concerns GTL 16. As to the kind of experiment: Cytotoxicity against serum-starved human GTL16 cells at 2 uM after 48 hrs by Cell Titer-Glo luminescent assay. It is filed as functional, cell-based.
Series [16] deals with MCF7. The series can be described thus: Cytotoxicity against serum-starved human MCF7 cells over-expressing ErbB2 cells at 2 uM after 48 hrs by Cell Titer-Glo luminescent assay. It is filed as functional, cell-based.
Series [17] deals with BT-474. As to the kind of experiment: Cytotoxicity against serum-starved human BT474 cells at 2 uM after 48 hrs by Cell Titer-Glo luminescent assay. It is filed as functional, cell-based.
Series [18] concerns HepG2. As to the kind of experiment: Cytotoxicity against serum-starved human HepG2 cells at 2 uM after 48 hrs by Cell Titer-Glo luminescent assay. It is filed as functional, cell-based.

In the case of `Cc1cc(C)cc(CC(=O)N[C@@H](Cc2ccc(O)cc2)C(=O)Nc2ccc(-c3cn4c(n3)sc3ccccc34)cc2)c1`, the Stability entry in [1], in series [2], in [3] and in [4] was “Stable” in each case.

Consider `Cc1ccc(CC(=O)N[C@@H](Cc2ccccc2)C(=O)Nc2ccc(-c3cn4c(n3)sc3ccccc34)cc2)cc1`, for which the Stability entry in [1], in series [2], in series [3] and in series [4] was “Stable” in each case. Further, the inhibition in series [5] is 30%. The values for the Activity entry in [6] and in series [7] were “Toxic” and “Non-toxic”, respectively.

As for `Cc1ccc(C[C@H](NC(=O)Cc2cc(C(F)(F)F)cc(C(F)(F)F)c2)C(=O)Nc2ccc(-c3cn4c(n3)sc3ccccc34)cc2)cc1`, the Stability result in series [1], in series [2], in series [3] and in series [4] was “Stable” throughout.

As for `Cc1ccc(C[C@H](NC(=O)Cc2cc(C)cc(C)c2)C(=O)Nc2ccc(-c3cn4c(n3)sc3ccccc34)cc2)cc1`, the Stability result in [1], in [2], in [3] and in series [4] was “Stable” in each case.

On to `Cc1cc(C)cc(CC(=O)NCC(=O)Nc2ccc(-c3cn4c(n3)sc3ccccc34)cc2)c1`, for which the Stability entry in series [1], in series [2], in series [3] and in series [4] was “Stable” in each case. Besides, in [8], the inhibition entry was “inactive”.

On to `Cc1cc(C)cc(CC(=O)N[C@@H](Cc2ccccc2)C(=O)Nc2ccc(-c3cn4c5c(sc4n3)CCCC5)cc2)c1`, for which the Stability entry in series [1], in [2], in [3] and in series [4] was “Stable” throughout.

Turning to `O=C(Cc1cc(F)cc(F)c1)N[C@@H](Cc1ccccc1)C(=O)Nc1ccc(-c2cn3c(n2)sc2ccccc23)cc1`, the Stability entry in series [1], in [2], in series [3] and in series [4] was “Stable” throughout. Moreover, the Activity entry in series [9] is “Dose-dependent effect”; in series [6], “Toxic”; in series [7] it was “Non-toxic”; in series [11], “Dose-dependent effect”. Besides, the result in [10] and in series [12] was inactive.

For `Cc1cc(C)cc(CC(=O)N[C@H](Cc2ccccc2)C(=O)Nc2ccc(-c3cn4c5c(sc4n3)CN(Cc3ccccc3)CC5)cc2)c1`, the Stability entry in [1], in series [2], in [3] and in [4] was “Stable” each time.

Regarding `Cc1cc(C)cc(CC(=O)N[C@@H](Cc2ccccc2)C(=O)Nc2ccc(-c3cn4c5c(sc4n3)CN(Cc3ccccc3)CC5)cc2)c1`, the Stability entry in series [1], in series [2], in [3] and in series [4] was “Stable” throughout.

Consider `C[C@@H](NC(=O)Cc1cc(F)cc(F)c1)C(=O)Nc1ccc(-c2cn3c4c(sc3n2)CCN(Cc2ccccc2)C4)cc1`, for which the Stability result in series [1], in series [2], in series [3] and in series [4] was “Stable” each time.

Turning to `O=C(Cc1cc(F)cc(F)c1)N[C@@H](CS)C(=O)Nc1ccc(-c2cn3c4c(sc3n2)CN(Cc2ccccc2)CC4)cc1`, the Stability entry in series [1], in series [2], in series [3] and in series [4] was “Stable” throughout.

Take `O=C(Cc1cc(C(F)(F)F)cc(C(F)(F)F)c1)N[C@H](Cc1ccccc1)C(=O)Nc1ccc(-c2cn3c(n2)sc2ccccc23)cc1`: the Stability entry in series [1], in series [2], in series [3] and in series [4] was “Stable” each time. In addition, the Activity result in [9] was “Dose-dependent effect”; in series [6], “Toxic”; in series [7] it was “Non-toxic”; in series [11], “Dose-dependent effect”. Also, the outcome in series [10] and in [12] was inactive.

For the compound `COc1cc2ncnc(Nc3ccc(F)c(Cl)c3)c2cc1OCCCN1CCOCC1`, the outcome in [13] and in series [14] was Active.

Consider `O=C(Cc1cc(C(F)(F)F)cc(C(F)(F)F)c1)N[C@@H](Cc1ccccc1)C(=O)Nc1ccc(-c2cn3c(n2)sc2cc(Br)ccc23)cc1`, for which the Stability entry in series [1], in series [2], in [3] and in series [4] was “Stable” each time. Further, the Activity entry was “Toxic” in series [6] and “Non-toxic” in series [7].

Turning to `C[C@H](NC(=O)Cc1cc(F)cc(F)c1)C(=O)Nc1ccc(-c2cn3c4c(sc3n2)CCN(Cc2ccccc2)C4)cc1`, the Stability result in series [1], in series [2], in series [3] and in series [4] was “Stable” each time.

Regarding `Cc1cc(C)cc(CC(=O)N[C@H](Cc2ccccc2)C(=O)Nc2ccc(-c3cn4c(n3)sc3ccccc34)cc2)c1`, the Stability entry in series [1], in series [2], in series [3] and in series [4] was “Stable” throughout. For the same compound, the Activity entry in series [6] was “Toxic”; in series [7], “Non-toxic”.

`O=C(Cc1cc(F)cc(F)c1)NCCC(=O)Nc1ccc(-c2cn3c4c(sc3n2)CCN(Cc2ccccc2)C4)cc1`: the Stability entry in [1], in series [2], in [3] and in series [4] was “Stable” each time.

For `Cc1cc(C)cc(CC(=O)N[C@@H](Cc2ccccc2)C(=O)Nc2ccc(-c3cn4c(n3)sc3ccccc34)cc2)c1`, the Stability entry in series [1], in series [2], in [3] and in series [4] was “Stable” throughout. Moreover, the Activity result in [9] was “Dose-dependent effect”; in series [6] it was “Toxic”; in series [7] it was “Non-toxic”; in series [11], “Dose-dependent effect”. The result in series [10] and in series [12] was inactive.

On to `Cc1[nH]c(/C=C2\C(=O)Nc3ccc(S(=O)(=O)N(C)c4cccc(Cl)c4)cc32)c(C)c1C(=O)N1CCN(C)CC1`, for which the outcome in series [15] and in series [18] was Active. In addition, the outcome in [16] and in [17] was inactive.

Regarding `O=C(Cc1cc(F)cc(F)c1)NCCC(=O)Nc1ccc(-c2cn3c4c(sc3n2)CN(Cc2ccccc2)CC4)cc1`, the Stability result in series [1], in [2], in [3] and in series [4] was “Stable” in each case.
